14 compounds from ChEMBL document CHEMBL1158686, “Three new taxane diterpenoids from Taxus sumatrana” (2005) can be followed below.

What all share (assay type): functional
One test relates to A498. Briefly: Cytotoxicity against human A498 cells assessed as growth inhibition after at 30 ug/ml 48 hrs by SRB assay. The note with it: A498, 48 h. The gist of the method: (§1)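 Adherent cells were seeded at 5000–40 000 cells/well according to doubling time and preincubated 24 h at 37 °C in 5% CO2 and humidified air. Drug was diluted in complete medium with 50 µg/mL gentamicin and exposed for 48 h under the same conditions. Cells were fixed in situ with cold TCA (10% final, 60 min, 4 °C), stained with 0.4% SRB in 1% HOAc, solubilized in 10 mM Tris base, and read at 515 nm.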
A general note: In SRB staining, fixed cells bind dye roughly in proportion to their protein.

For the next test, the system named is NCI-H226. Nature of the test: Cytotoxicity against human NCI-H226 cells assessed as growth inhibition after at 30 ug/ml 48 hrs by SRB assay. The note with it: NCI-H226, 48 h. The gist of the method: as §1
A further test concerns A549. Nature of the test: Cytotoxicity against human A549 cells assessed as growth inhibition after at 30 ug/ml 48 hrs by SRB assay. Conditions: A549, 48 h. An outline of the steps: as §1
Another test deals with PC-3. Nature of the test: Cytotoxicity against human PC-3 cells assessed as growth inhibition after at 30 ug/ml 48 hrs by SRB assay. The note with it: PC-3, 48 h. The gist of the method: as §1

As to `CC(=O)O[C@@]12CO[C@@H]1C[C@H](O)[C@@]1(C)C(=O)[C@H](O)C3=C(C)[C@@H](O)C[C@@](O)([C@@H](OC(=O)c4ccccc4)[C@H]21)C3(C)C`, the inhibition at 30 µg/mL was found to be 27% with A498, 5.7% in the test on NCI-H226, 12.2% in the test on A549 and 1.6% in the test on PC-3.

In the case of `CC(=O)O[C@@]12CO[C@@H]1C[C@H](O)[C@@]1(CO)C(=O)[C@H](O)C3=C(C)[C@@H](O)C[C@@](O)([C@@H](OC(=O)c4ccccc4)[C@H]21)C3(C)C`, the inhibition at 30 µg/mL was 16.6% in the test on A498, 32% in the test with NCI-H226, 0% in the test on A549 and 2.3% in the test with PC-3.

As to `CC(=O)OC[C@]1(O)[C@@H](OC(C)=O)C[C@H](OC(C)=O)[C@]2(C)[C@@H]1[C@H](O)[C@]1(C(C)(C)O)C[C@H](O)C(C)=C1[C@@H](O)[C@@H]2OC(=O)c1ccccc1` [TASUMATROLS E], the inhibition at 30 µg/mL in the test with A498 came to 100%; in the test with NCI-H226, 84.8%; in the test on A549, 91.3%; in the test on PC-3 it was 94.7%.

`CC(=O)OC[C@H]1[C@H]2[C@H](O)[C@]3(C(C)(C)O)C[C@H](O)C(C)=C3[C@@H](O)[C@H](OC(=O)c3ccccc3)[C@]2(C)[C@@H](OC(C)=O)C[C@@H]1OC(C)=O` [TASUMATROL F]: the inhibition at 30 µg/mL was found to be 83% in the test with A498, 78.5% with NCI-H226, 72.6% with A549 and 95% in the test on PC-3.

For the compound `CC(=O)O[C@H]1C[C@H]2OC[C@@]2(OC(C)=O)[C@H]2[C@H](OC(=O)c3ccccc3)[C@]3(C(C)(C)O)C[C@H](O)C(C)=C3[C@@H](O)[C@H](OC(C)=O)[C@]12C`, the inhibition at 30 µg/mL was 21.7% in the test on A498, 19.9% in the test on NCI-H226, 27.1% in the test on A549 and 1.9% in the test with PC-3.

For the compound `CC(=O)O[C@@]12CO[C@@H]1C[C@H](O)[C@]1(C)[C@@H]2[C@H](OC(=O)c2ccccc2)[C@]23C[C@H](O)C(C)=C2[C@@]1(O)C(=O)OC3(C)C` [WALLIFOLIOL], the inhibition at 30 µg/mL in the test with A498 is 27.9%; with NCI-H226, 29.1%; in the test on A549 it was 16.7%; in the test on PC-3, 6.4%.

`C=C1[C@@H](O)C[C@H](OC(C)=O)[C@@]2(COC(=O)c3ccccc3)[C@@H](OC(C)=O)[C@H](OC(C)=O)[C@]3(O)[C@@]4(C)CO[C@]3(C)C(=O)C[C@H]4[C@@H](OC(C)=O)[C@H]12` [TAXININ M]: the inhibition at 30 µg/mL is 24.3% with A498, 11.1% in the test on NCI-H226, 14.6% with A549 and 0% in the test on PC-3.

As for `CC(=O)O[C@H]1C(=O)[C@@]2(C)[C@H]([C@H](OC(=O)c3ccccc3)[C@]3(O)C[C@H](OC(=O)[C@H](O)[C@@H](NC(=O)c4ccccc4)c4ccccc4)C(C)=C1C3(C)C)[C@]1(OC(C)=O)CO[C@@H]1C[C@@H]2O` [PACLITAXEL], the inhibition at 30 µg/mL came out at 98.2% with A498, 71.2% in the test with NCI-H226, 79.7% with A549 and 91.7% with PC-3.

For the compound `CC(=O)O[C@H]1C(=O)[C@@]2(CO)[C@H]([C@H](OC(=O)c3ccccc3)[C@]3(O)CC(=O)C(C)=C1C3(C)C)[C@]1(OC(C)=O)CO[C@@H]1C[C@@H]2O`, the inhibition at 30 µg/mL in the test with A498 stood at 79.8%; in the test on NCI-H226, 84.7%; with A549 it was 45.4%; with PC-3, 88.2%.

As to `CC(=O)O[C@@]12CO[C@@H]1C[C@H](O)[C@@]1(C)C(=O)C(=O)C3=C(C)[C@@H](O)C[C@@](O)([C@@H](OC(=O)c4ccccc4)[C@H]21)C3(C)C`, the inhibition at 30 µg/mL came out at 79.1% with A498, 97.3% in the test on NCI-H226, 54.7% in the test on A549 and 100% in the test on PC-3.

With `CC(=O)O[C@@]12CO[C@@H]1C[C@H](O)[C@@]1(C)C(=O)[C@H](O)C3=C(C)C(=O)C[C@@](O)([C@@H](OC(=O)c4ccccc4)[C@H]21)C3(C)C`, the inhibition at 30 µg/mL in the test with A498 came out at 29.7%; in the test with NCI-H226 it was 49.2%; in the test with A549 it was 43.9%; with PC-3 it was 65.3%.

For the compound `CC(=O)O[C@H]1C(=O)[C@@]2(CO)[C@H]([C@H](OC(=O)c3ccccc3)[C@]3(O)C[C@H](O)C(C)=C1C3(C)C)[C@]1(OC(C)=O)CO[C@@H]1C[C@@H]2O`, the inhibition at 30 µg/mL in the test with A498 came to 26.7%; with NCI-H226, 44.6%; in the test on A549 it was 0%; in the test on PC-3, 47.7%.

Take `CC(=O)O[C@H]1C[C@H](OC(C)=O)[C@]2(C)[C@@H]3[C@H](OC[C@]13OC(=O)c1ccccc1)[C@]1(C(C)(C)O)C[C@H](O)C(C)=C1[C@@H](O)[C@@H]2OC(C)=O` [TASUMATROL G]: the inhibition at 30 µg/mL in the test with A498 was determined as 15.3%; with NCI-H226 it was 78.9%; in the test on A549, 24.1%; in the test on PC-3, 58.9%.

As to `CC(=O)O[C@H]1C[C@H](OC(C)=O)[C@]2(C)[C@@H]([C@@H]1CO)[C@H](OC(C)=O)[C@]1(C(C)(C)O)C[C@H](O)C(C)=C1[C@@H](O)[C@@H]2OC(C)=O` [TAXAYUNTIN G], the inhibition at 30 µg/mL with A498 is 21.2%; in the test on NCI-H226, 29.3%; in the test with A549 it was 0%; with PC-3 it was 1.4%.

As a reminder, the inhibition is the drop in the measured response relative to a control, in per cent.
